20 compounds from ChEMBL document CHEMBL3784986, “Discovery and Characterization of Biased Allosteric Agonists of the Chemokine Receptor CXCR3” (J Med Chem, 2016) can be followed below.

The nature of data set [1]: Cytotoxicity against HEK293T cells expressing CXCR3 at 10 uM incubated overnight by ApoTox-Glo Triplex assay. It counts as cell-based. Particulars: human, hek-293t. Summed up:
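10,000 HEK293T cells stably expressing CXCR3 incubated overnight with compound at 10 µM. ApoTox-Glo triplex. Viability read by fluorescence at 400Ex/505Em (GF-AFC) and cytotoxicity at 485Ex/520Em (bis-AAF-R110), each after a 30 min reagent step. Caspase-3/7 luminescence then read after a further 30 min.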

Data set [2] has as its target T1, C-X-C chemokine receptor type 3 (Homo sapiens) (UniProt P49682).
T1 sequence (whole entry): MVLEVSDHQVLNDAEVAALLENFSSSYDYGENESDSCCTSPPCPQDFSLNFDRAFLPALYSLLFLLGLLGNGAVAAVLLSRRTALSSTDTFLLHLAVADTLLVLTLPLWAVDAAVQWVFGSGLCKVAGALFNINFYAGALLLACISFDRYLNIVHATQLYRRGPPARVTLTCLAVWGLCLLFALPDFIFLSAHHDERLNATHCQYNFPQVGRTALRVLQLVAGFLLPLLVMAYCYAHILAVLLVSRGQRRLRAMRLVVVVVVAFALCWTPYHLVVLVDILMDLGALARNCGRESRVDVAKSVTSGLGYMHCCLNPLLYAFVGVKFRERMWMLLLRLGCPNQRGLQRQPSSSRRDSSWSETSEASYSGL
As to the kind of experiment: Positive allosteric modulation of human CXCR3 expressed in HEK293T cell membranes after 30 mins by [35S]GTPgammaS incorporation assay. It is filed as functional. Particulars: HEK-293T. The essentials: (§1)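 Membranes from HEK293 cells stably expressing CXCR3 (30 µg/mL protein) in 20 mM HEPES, 10 mM MgCl2, 100 mM NaCl, 100 mg/L saponin, pH 7.4. Compound plus 1 µM GDP preincubated 30 min at 37 °C, then 0.10 nM [35S]GTPγS added for 30 min at 37 °C. Filtered on GF/B and counted. Efficacy expressed as % of CXCL11. Three experiments in triplicate, pEC50 by nonlinear regression.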
In general terms: GTPγS is a poorly hydrolysed GTP analogue; its binding reports G protein activation.

For data set [3], the target named is T1, C-X-C chemokine receptor type 3 (Homo sapiens). In words: Positive allosteric modulation of human CXCR3 expressed in HEK293T cell membranes after 30 mins by [35S]GTPgammaS incorporation assay relative to CXCL11. It is filed as functional. Particulars: HEK-293T. Summed up:
as §1

Data set [4] has the same target. As to the kind of experiment: Inhibition of CXCL11-mediated activation of human CXCR3 expressed in HEK cells. It is filed as cell-based. Particulars: HEK293.
Data set [5] shares this target. In words: Inhibition of CXCL10-mediated activation of human CXCR3 expressed in HEK cells. It is filed as cell-based. To be noted: HEK293.
The target is the same in data set [6]. As to the kind of experiment: Positive allosteric modulation of ProLink1-tagged wild type CXCR3 (unknown origin) expressed in HEK293T cells assessed as beta-arrestin-2 recruitment incubated for 4 hrs by chemiluminescence-based microplate reader method relative to CXCL11. It counts as cell-based. Particulars: HEK-293T. The essentials:
(§2)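 HEK293 cells stably expressing β-gal enzyme acceptor, transiently transfected with PK1- or PK2-tagged wild-type CXCR3, 2000 cells/well, grown overnight at 37 °C. Compounds or CXCL11 in PBS pH 7.4 with 0.20% BSA added for 4 h. Detection mix 60 min at room temperature, then chemiluminescence read. Efficacy expressed as % of CXCL11 effect. Two to three experiments in triplicate.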

The target is the same in data set [7]. In words: Positive allosteric modulation of ProLink2-tagged wild type CXCR3 (unknown origin) expressed in HEK293T cells assessed as beta-arrestin-2 recruitment incubated for 4 hrs by chemiluminescence-based microplate reader method relative to CXCL11. It counts as cell-based. Particulars: HEK-293T. The essentials:
as §2

Data set [8] shares this target. As to the kind of experiment: Positive allosteric modulation of ProLink1-tagged wild type CXCR3 (unknown origin) expressed in HEK293T cells assessed as beta-arrestin-2 recruitment incubated for 4 hrs by chemiluminescence-based microplate reader method. To be noted: HEK-293T. It is filed as cell-based. Summed up: as §2

The source made the active and inactive calls. No cut-off for these calls is given here.

Turning to `CC(C)(C)OC(=O)NCCCC[C@H](NC(=O)OCc1ccccc1)C(=O)NCC(c1ccccc1)c1ccccc1`, the Activity entry in data set [1] is recorded as “Non-toxic”.
`CC(=O)CCC(=O)N1Cc2ccccc2C[C@H]1C(=O)NCCCC[C@H](NC(=O)OC(C)(C)C)C(=O)NCC(c1ccccc1)c1ccccc1`: the pEC50 entry in data set [2] was “inactive”. The Efficacy entry in data set [3] is “inactive”. The Activity entry in data set [1] was “Non-toxic”. The inhibition result in data set [4] and in data set [5] was “inactive” in each case. The results for the Efficacy in data set [6] and in data set [7] were 34% and 63%, respectively.
As to `CC(C)(C)OC(=O)N[C@@H](CCCCNC(=O)[C@@H]1Cc2ccccc2CN1)C(=O)NCC(c1ccccc1)c1ccccc1`, the Efficacy in data set [3] was found to be 34%; in data set [6], 31%; in data set [7] it was 79%. Besides, in data set [1], the Activity result is listed as “Non-toxic”. Further, the inhibition entry in data set [4] and in data set [5] was “inactive” throughout.
Turning to `CC(C)(C)OC(=O)N[C@@H](CCCCNC(=O)[C@@H]1Cc2ccccc2CN1C(=O)CCC(=O)c1cccs1)C(=O)NCC(c1ccccc1)c1ccccc1`, the pEC50 entry in data set [2] and in data set [8] was “inactive” throughout. The Efficacy entry in data set [3] and in data set [6] was “inactive” each time. Further, the inhibition entry in data set [4] and in data set [5] was “inactive” in each case.
On to `CC(C)(C)OC(=O)N[C@@H](CCCCNC(=O)[C@@H]1Cc2ccccc2CN1C(=O)CCc1ccccc1)C(=O)NCC(c1ccccc1)c1ccccc1`, for which the Efficacy in data set [3] worked out at 30%; in data set [6], 19%; in data set [7] it was 29%. Besides, the Activity entry in data set [1] was “Non-toxic”. Moreover, the inhibition result in data set [4] and in data set [5] was “inactive” in each case.
Consider `CC(C)(C)OC(=O)N[C@@H](CCCCNC(=O)[C@@H]1Cc2ccccc2CN1C(=O)CCC(=O)N1CCOCC1)C(=O)NCC(c1ccccc1)c1ccccc1`, for which the pEC50 result in data set [2] and in data set [8] was “inactive” throughout. Besides, the Efficacy result in data set [3] and in data set [6] was “inactive” throughout. The inhibition entry in data set [4] and in data set [5] was “inactive” each time.
On to `CC(C)(C)OC(=O)N[C@@H](CCCCNC(=O)[C@@H]1Cc2ccccc2CN1C(=O)CCC(=O)c1ccc(S(C)(=O)=O)cc1)C(=O)NCC(c1ccccc1)c1ccccc1`, for which the Efficacy in data set [3] was 25%. In data set [1], the Activity result is “Non-toxic”. Also, the inhibition result in data set [4] and in data set [5] was “inactive” throughout. In addition, the pEC50 result in data set [8] is “inactive”. For the same compound, the Efficacy result in data set [6] was “inactive”.
Take `CC(C)(C)OC(=O)N[C@@H](CCCCNC(=O)[C@@H]1Cc2ccccc2CN1C(=O)CCC(=O)c1ccc(F)cc1)C(=O)NCC(c1ccccc1)c1ccccc1`: in data set [3], the Efficacy was determined as 20%. The Activity entry in data set [1] is given as “Non-toxic”. Further, the inhibition entry in data set [4] and in data set [5] was “inactive” each time. The pEC50 result in data set [8] is “inactive”. The Efficacy entry in data set [6] was “inactive”.
Consider `NCCCC[C@H](NC(=O)[C@@H]1Cc2ccccc2CN1C(=O)CCC(=O)c1ccccc1)C(=O)NCC(c1ccccc1)c1ccccc1.O=C(O)C(F)(F)F`, for which the Activity result in data set [2] was “Dose-dependent effect”; in data set [1], “Non-toxic”. The values for the Efficacy in data set [3] and in data set [6] were 109% and 139%, respectively.
In data set [3], `CC(C)(C)OC(=O)N[C@@H](CCCCNC(=O)[C@@H]1Cc2ccccc2CN1C(=O)CCCc1ccccc1)C(=O)NCC(c1ccccc1)c1ccccc1` had an Efficacy of 29%. In addition, in data set [1], the Activity entry is “Non-toxic”. For the same compound, the inhibition result in data set [4] and in data set [5] was “inactive” each time. For the same compound, the pEC50 result in data set [8] is “inactive”. Besides, the Efficacy result in data set [6] is “inactive”.
In the case of `CC(C)(C)OC(=O)N[C@H](CCCCNC(=O)[C@@H]1Cc2ccccc2CN1C(=O)CCC(=O)c1ccccc1)C(=O)NCC(c1ccccc1)c1ccccc1`, in data set [2], the pEC50 result was “inactive”. Besides, the Efficacy result in data set [3] was “inactive”. For the same compound, in data set [1], the Activity entry is “Non-toxic”. Further, the inhibition result in data set [4] and in data set [5] was “inactive” each time. Further, the values for the Efficacy in data set [6] and in data set [7] were 16% and 88%, respectively.
Regarding `NCCCC[C@@H](NC(=O)[C@@H]1Cc2ccccc2CN1C(=O)CCC(=O)c1ccccc1)C(=O)NCC(c1ccccc1)c1ccccc1`, the Efficacy in data set [3] was 85%; in data set [6], 108%; in data set [7] it was 198%.
As to `CC(C)(C)OC(=O)NCCCC[C@@H](NC(=O)[C@@H]1Cc2ccccc2CN1C(=O)CCC(=O)c1ccccc1)C(=O)NCC(c1ccccc1)c1ccccc1`, the Efficacy in data set [3] stood at 33%; in data set [6] it was 36%; in data set [7] it was 30%.
As for `CC(C)(C)OC(=O)N[C@@H](CCCCNC(=O)[C@@H]1Cc2ccccc2CN1C(=O)CCCC(=O)c1ccccc1)C(=O)NCC(c1ccccc1)c1ccccc1`, the pEC50 result in data set [2] was “inactive”. In data set [3], the Efficacy result was “inactive”. The Activity result in data set [1] is given as “Non-toxic”. Also, the inhibition result in data set [4] and in data set [5] was “inactive” in each case. Besides, the Efficacy in data set [6] came out at 20%; in data set [7] it was 56%.
With `N[C@@H](CCCCNC(=O)[C@@H]1Cc2ccccc2CN1)C(=O)NCC(c1ccccc1)c1ccccc1`, the Efficacy in data set [3] stood at 40%; in data set [6], 14%; in data set [7], 85%. Also, the inhibition entry in data set [4] and in data set [5] was “inactive” in each case.
As for `N[C@@H](CCCCNC(=O)[C@@H]1Cc2ccccc2CN1C(=O)CCCC(=O)c1ccccc1)C(=O)NCC(c1ccccc1)c1ccccc1`, in data set [2], the pEC50 entry was “inactive”. Moreover, the Efficacy result in data set [3] was “inactive”. Also, the inhibition result in data set [4] and in data set [5] was “inactive” in each case. In addition, the Efficacy in data set [6] amounted to 20%; in data set [7], 91%.
`CC(C)(C)OC(=O)N[C@H](CCCCNC(=O)[C@@H]1Cc2ccccc2CN1)C(=O)NCC(c1ccccc1)c1ccccc1`: the Activity entry in data set [1] is reported as “Non-toxic”. In addition, the inhibition entry in data set [4] and in data set [5] was “inactive” throughout.
`COc1ccc(C(=O)CCC(=O)N2Cc3ccccc3C[C@H]2C(=O)NCCCC[C@H](NC(=O)OC(C)(C)C)C(=O)NCC(c2ccccc2)c2ccccc2)cc1OC` came in with an Efficacy in data set [3] of 18%. In addition, the Activity entry in data set [1] was “Non-toxic”. The inhibition entry in data set [4] and in data set [5] was “inactive” each time. Also, the pEC50 entry in data set [8] was “inactive”. Also, in data set [6], the Efficacy entry was “inactive”.
Regarding `N[C@H](CCCCNC(=O)[C@@H]1Cc2ccccc2CN1C(=O)CCC(=O)c1ccccc1)C(=O)NCC(c1ccccc1)c1ccccc1`, the results for the Efficacy in data set [3], in data set [6] and in data set [7] were 25%, 28% and 79%, respectively. Further, the inhibition result in data set [4] and in data set [5] was “inactive” throughout.
As to `N[C@@H](CCCCNC(=O)[C@@H]1Cc2ccccc2CN1C(=O)CCC(=O)c1ccccc1)C(=O)NCC(c1ccccc1)c1ccccc1`, the pEC50 entry in data set [2] is “inactive”. Further, the Efficacy entry in data set [3] was “inactive”. Besides, the inhibition result in data set [4] and in data set [5] was “inactive” throughout. Moreover, the Efficacy in data set [6] was found to be 17%; in data set [7] it was 27%.
